Data published in article PMC10655810 (Journal of Agricultural and Food Chemistry, 2023).
Each block holds one molecule with its values, some of them ahead of it.

Tests used:
pepsin = pepsin (Sus scrofa, UniProt P00791); experiment: biochemical; design: species or system porcine; details: for Proteolytic activity of pepsin (residual activity): pH 2.5
RmuAP1CD = experiment: Effects of chemicals; type: biochemical, Rhodotorula mucilaginosa; details: same test as Table 1; preincubation 37 °C, 3 h; BSA, pH 2.5
Summary of the method: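 Residual activity was then measured with 10 μg enzyme and 5 mg BSA per 1 mL at pH 2.5 for 1–1.5 h. The reaction was stopped with cold TCA (10% w/v final), centrifuged, and supernatant A280 read. Triplicate.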

BSA = details: cited from earlier work
[1] = BSA denatured by 10 min preincubation at pH 0.8

pepsin, sequence (P00791 60-385): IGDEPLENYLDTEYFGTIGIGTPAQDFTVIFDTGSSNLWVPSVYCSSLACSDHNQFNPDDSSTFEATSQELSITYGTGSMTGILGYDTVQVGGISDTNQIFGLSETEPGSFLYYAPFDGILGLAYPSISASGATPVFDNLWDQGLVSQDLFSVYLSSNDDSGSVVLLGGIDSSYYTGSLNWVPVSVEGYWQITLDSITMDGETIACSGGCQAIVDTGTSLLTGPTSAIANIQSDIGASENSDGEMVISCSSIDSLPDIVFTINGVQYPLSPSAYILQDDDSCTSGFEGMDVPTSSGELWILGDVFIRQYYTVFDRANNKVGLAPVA

Molecule: O=C(O)CN(CCN(CC(=O)O)CC(=O)O)CC(=O)O [EDTA, ethylenediaminetetraacetic acid]
remaining activity at 5000 µM (pepsin; pH 2.5, read-out: Proteolytic activity of pepsin (residual activity)): 95 ± 2.5%
Effect on the proteolytic activity of RmuAP1CD (in words) (RmuAP1CD): unaffected

Molecule: O=S(=O)(F)Cc1ccccc1 [PMSF, phenylmethylsulfonyl fluoride]
Effect on the proteolytic activity of RmuAP1CD (in words) (RmuAP1CD): unaffected

Molecule: CCCCCCCCCCCCOS(=O)(=O)[O-].[Na+] [SDS, sodium dodecyl sulfate]
Proteolytic activity of pepsin (residual activity) (pepsin): 30 ± 4.0%
Effect on the proteolytic activity of RmuAP1CD (in words) (RmuAP1CD): moderately inhibited

Molecule: OCCS [β-ME, β-mercaptoethanol]
Proteolytic activity of pepsin (residual activity) (pepsin): 90 ± 1.0%
Effect on the proteolytic activity of RmuAP1CD (in words) (RmuAP1CD): did not influence the peptidase activity

Molecule: pepsin
Activity of pepsin on HCl-denatured BSA at pH 4.5 (BSA; [1]): 65%
pH of peak activity of pepsin on HCl-denatured BSA (BSA; [1]): 3.0
Optimum pH of pepsin for BSA (BSA; native BSA, pH 1.0 to 5.5): about 1.7
Activity of pepsin on BSA at pH 4.0, of its peak value (BSA; native BSA): 10%

Second part, the molecule after the results:

Effect on the proteolytic activity of RmuAP1CD (in words) (RmuAP1CD): moderately inhibited
Molecule: Triton X-100

Effect on the proteolytic activity of RmuAP1CD (in words) (RmuAP1CD): drastically inhibited
Molecule: pepstatin A
